Values after ≈ are worked out from the molar mass of the structure shown.
Experiments:
Type in all cases: functional
Candida albicans [1] = experiment: Antifungal activity against Candida albicans ATCC 10261 after 48 hrs by CLSI broth microdilution method; conditions: ATCC 10261, 48 h
Procedure, shortened: (§1)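 Yeast CLSI broth microdilution (M27-A3). Compounds dissolved in DMSO at 100× the top test concentration, then diluted as serial two-fold dilutions in RPMI 1640 to final 0.125–64. Inoculum was 1.0–1.5 × 10^3 cells mL−1, incubated at 35 °C and read for growth at 48 h. MIC is the lowest concentration giving ≥50% growth inhibition versus growth control. Reported as the median of five replicates and as the geometric mean.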

Cryptococcus neoformans [2] = experiment: Antifungal activity against Cryptococcus neoformans PMC 2115 after 72 hrs by CLSI broth microdilution method; conditions: PMC 2115, 72 h
Procedure, shortened: (§2)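 Cryptococcus neoformans tested by CLSI broth microdilution in RPMI 1640, with serial two-fold dilutions from DMSO stocks at 100× the top concentration, final 0.125–64. Inoculum was 1.0–1.5 × 10^3 cells mL−1 at 35 °C, with growth read at 72 h. MIC is the lowest concentration with ≥50% growth inhibition versus control. Median of five replicates, plus geometric mean.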

Nannizzia gypsea [3] = experiment: Antifungal activity against Microsporum gypseum DSM 3824 after 72 hrs by CLSI broth microdilution method; conditions: DSM 3824, 72 h
Procedure, shortened: (§3)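 Dermatophytes tested by CLSI broth microdilution for filamentous fungi (M38-A2). Serial two-fold dilutions of DMSO-dissolved compound in RPMI 1640, final 0.125–64. Inoculum was 0.4–5 × 10^4 CFU mL−1, incubated at 35 °C and read at 72 h. MIC80 is the lowest concentration giving ≥80% growth inhibition versus growth control. Median of five replicates, plus geometric mean.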

[4] = test system: Trichophyton mentagrophytes; experiment: Antifungal activity against Trichophyton mentagrophytes PMC 6515 after 72 hrs by CLSI broth microdilution method; conditions: PMC 6515, 72 h; procedure, shortened: as §3
Candida albicans [5] = experiment: Antifungal activity against Candida albicans ATCC 24433 after 48 hrs by CLSI broth microdilution method; conditions: ATCC 24433, 48 h; procedure, shortened: as §1
Nannizzia gypsea [6] = experiment: Antifungal activity against Microsporum gypseum PMC 7331 after 72 hrs by CLSI broth microdilution method; conditions: PMC 7331, 72 h; procedure, shortened: as §3
Cryptococcus neoformans [7] = experiment: Antifungal activity against Cryptococcus neoformans PMC 2102 after 72 hrs by CLSI broth microdilution method; conditions: PMC 2102, 72 h; procedure, shortened: as §2
Cryptococcus neoformans [8] = experiment: Antifungal activity against Cryptococcus neoformans PMC 2107 after 72 hrs by CLSI broth microdilution method; conditions: PMC 2107, 72 h; procedure, shortened: as §2
[9] = test system: Trichophyton mentagrophytes; experiment: Antifungal activity against Trichophyton mentagrophytes PMC 6509 after 72 hrs by CLSI broth microdilution method; conditions: PMC 6509, 72 h; procedure, shortened: as §3
Cryptococcus neoformans [10] = experiment: Antifungal activity against Cryptococcus neoformans PMC 2111 after 72 hrs by CLSI broth microdilution method; conditions: PMC 2111, 72 h; procedure, shortened: as §2
Cryptococcus neoformans [11] = experiment: Antifungal activity against Cryptococcus neoformans PMC 2103 after 72 hrs by CLSI broth microdilution method; conditions: PMC 2103, 72 h; procedure, shortened: as §2
Nannizzia gypsea [12] = experiment: Antifungal activity against Microsporum gypseum PMC 7303 after 72 hrs by CLSI broth microdilution method; conditions: PMC 7303, 72 h; procedure, shortened: as §3
Candida albicans [13] = experiment: Antifungal activity against Candida albicans ATCC 90028 after 48 hrs by CLSI broth microdilution method; conditions: ATCC 90028, 48 h; procedure, shortened: as §1
Candida tropicalis [14] = experiment: Antifungal activity against Candida tropicalis PMC 0910 after 48 hrs by CLSI broth microdilution method; conditions: PMC 0910, 48 h; procedure, shortened: as §1
[15] = test system: Trichophyton mentagrophytes; experiment: Antifungal activity against Trichophyton mentagrophytes PMC 6503 after 72 hrs by CLSI broth microdilution method; conditions: PMC 6503, 72 h; procedure, shortened: as §3
Candida albicans [16] = experiment: Antifungal activity against Candida albicans ATCC 20891 after 48 hrs by CLSI broth microdilution method; conditions: ATCC 20891, 48 h; procedure, shortened: as §1
Candida albicans [17] = experiment: Antifungal activity against Candida albicans ATCC 10231 after 48 hrs by CLSI broth microdilution method; conditions: ATCC 10231, 48 h; procedure, shortened: as §1
Candida albicans [18] = experiment: Antifungal activity against Candida albicans ATCC 76615 after 48 hrs by CLSI broth microdilution method; conditions: ATCC 76615, 48 h; procedure, shortened: as §1
[19] = test system: Trichophyton mentagrophytes; experiment: Antifungal activity against Trichophyton mentagrophytes DSM 4870 after 72 hrs by CLSI broth microdilution method; conditions: DSM 4870, 72 h; procedure, shortened: as §3
Candida parapsilosis [20] = experiment: Antifungal activity against Candida parapsilosis ATCC 22019 after 48 hrs by CLSI broth microdilution method; conditions: Lodderomyces parapsilosis, ATCC 22019, 48 h; procedure, shortened: as §1
Candida parapsilosis [21] = experiment: Antifungal activity against Candida parapsilosis DSM 11224 after 48 hrs by CLSI broth microdilution method; conditions: Lodderomyces parapsilosis, DSM 11224, 48 h; procedure, shortened: as §1
Candida albicans [22] = experiment: Antifungal activity against Candida albicans PMC 1011 after 48 hrs by CLSI broth microdilution method; conditions: PMC 1011, 48 h; procedure, shortened: as §1
Nakaseomyces glabratus [23] = experiment: Antifungal activity against Candida glabrata PMC 0807 after 48 hrs by CLSI broth microdilution method; conditions: PMC 0807, 48 h; procedure, shortened: as §1
Candida tropicalis [24] = experiment: Antifungal activity against Candida tropicalis DSM 11953 after 48 hrs by CLSI broth microdilution method; conditions: DSM 11953, 48 h; procedure, shortened: as §1
Candida albicans [25] = experiment: Antifungal activity against Candida albicans ATCC 3153 after 48 hrs by CLSI broth microdilution method; conditions: ATCC 3153, 48 h; procedure, shortened: as §1
Cryptococcus neoformans [26] = experiment: Antifungal activity against Cryptococcus neoformans PMC 2123 after 72 hrs by CLSI broth microdilution method; conditions: PMC 2123, 72 h; procedure, shortened: as §2
Cryptococcus neoformans [27] = experiment: Antifungal activity against Cryptococcus neoformans PMC 2136 after 72 hrs by CLSI broth microdilution method; conditions: PMC 2136, 72 h; procedure, shortened: as §2
Pichia kudriavzevii [28] = experiment: Antifungal activity against Candida krusei DSM 6128 after 48 hrs by CLSI broth microdilution method; conditions: DSM 6128, 48 h; procedure, shortened: as §1
[29] = test system: Trichophyton mentagrophytes; experiment: Antifungal activity against Trichophyton mentagrophytes PMC 6531 after 72 hrs by CLSI broth microdilution method; conditions: PMC 6531, 72 h; procedure, shortened: as §3
Nakaseomyces glabratus [30] = experiment: Antifungal activity against Candida glabrata PMC 0805 after 48 hrs by CLSI broth microdilution method; conditions: PMC 0805, 48 h; procedure, shortened: as §1
Pichia kudriavzevii [31] = experiment: Antifungal activity against Candida krusei PMC 0613 after 48 hrs by CLSI broth microdilution method; conditions: PMC 0613, 48 h; procedure, shortened: as §1
[32] = test system: Trichophyton mentagrophytes; experiment: Antifungal activity against Trichophyton mentagrophytes PMC 6552 after 72 hrs by CLSI broth microdilution method; conditions: PMC 6552, 72 h; procedure, shortened: as §3
Cryptococcus neoformans [33] = experiment: Antifungal activity against Cryptococcus neoformans DSM 11959 after 72 hrs by CLSI broth microdilution method; conditions: DSM 11959, 72 h; procedure, shortened: as §2

MIC50 (Candida albicans [1]) | MIC50 (Cryptococcus neoformans [2]) | MIC80 (Nannizzia gypsea [3]) | MIC80 [4] | MIC50 (Candida albicans [5]) | MIC80 (Nannizzia gypsea [6]) | MIC50 (Cryptococcus neoformans [7]) | MIC50 (Cryptococcus neoformans [8]) | MIC80 [9] | MIC50 (Cryptococcus neoformans [10]) | MIC50 (Cryptococcus neoformans [11]) | MIC80 (Nannizzia gypsea [12]) | MIC50 (Candida albicans [13]) | MIC50 (Candida tropicalis [14]) | MIC80 [15] | MIC50 (Candida albicans [16]) | MIC50 (Candida albicans [17]) | MIC50 (Candida albicans [18]) | MIC80 [19] | MIC50 (Candida parapsilosis [20]) | also measured | Structure (SMILES)
8 µg/mL (≈ 18.2 µM) | 16 µg/mL (≈ 36.3 µM) | 32 µg/mL (≈ 72.7 µM) | 32 µg/mL (≈ 72.7 µM) | 8 µg/mL (≈ 18.2 µM) | 32 µg/mL (≈ 72.7 µM) | 8 µg/mL (≈ 18.2 µM) | 1 µg/mL (≈ 2.27 µM) | 64 µg/mL (≈ 145 µM) | 8 µg/mL (≈ 18.2 µM) | 2 µg/mL (≈ 4.54 µM) | 64 µg/mL (≈ 145 µM) | 4 µg/mL (≈ 9.08 µM) | 16 µg/mL (≈ 36.3 µM) | 32 µg/mL (≈ 72.7 µM) | 8 µg/mL (≈ 18.2 µM) | 16 µg/mL (≈ 36.3 µM) | 64 µg/mL (≈ 145 µM) | 32 µg/mL (≈ 72.7 µM) | 16 µg/mL (≈ 36.3 µM) | MIC50 (Candida parapsilosis [21]): 2 µg/mL (≈ 4.54 µM); MIC50 (Candida albicans [22]): 4 µg/mL (≈ 9.08 µM); MIC50 (Nakaseomyces glabratus [23]): 32 µg/mL (≈ 72.7 µM); MIC50 (Candida tropicalis [24]): 32 µg/mL (≈ 72.7 µM); MIC50 (Candida albicans [25]): 16 µg/mL (≈ 36.3 µM); MIC50 (Cryptococcus neoformans [26]): 16 µg/mL (≈ 36.3 µM); MIC50 (Cryptococcus neoformans [27]): 2 µg/mL (≈ 4.54 µM); MIC50 (Pichia kudriavzevii [28]): 16 µg/mL (≈ 36.3 µM); MIC80 [29]: 32 µg/mL (≈ 72.7 µM); MIC50 (Nakaseomyces glabratus [30]): 8 µg/mL (≈ 18.2 µM); MIC50 (Pichia kudriavzevii [31]): 4 µg/mL (≈ 9.08 µM); MIC80 [32]: 32 µg/mL (≈ 72.7 µM); MIC50 (Cryptococcus neoformans [33]): 4 µg/mL (≈ 9.08 µM) | O=C(OC(Cn1ccnc1)c1ccc(F)cc1)N1CCN(c2ncccc2[N+](=O)[O-])CC1 (stereo unspecified)
4 µg/mL (≈ 8.98 µM) | 4 µg/mL (≈ 8.98 µM) | 8 µg/mL (≈ 18 µM) | 4 µg/mL (≈ 8.98 µM) | 8 µg/mL (≈ 18 µM) | 16 µg/mL (≈ 35.9 µM) | 4 µg/mL (≈ 8.98 µM) | 2 µg/mL (≈ 4.49 µM) | 8 µg/mL (≈ 18 µM) | 2 µg/mL (≈ 4.49 µM) | 2 µg/mL (≈ 4.49 µM) | 8 µg/mL (≈ 18 µM) | 4 µg/mL (≈ 8.98 µM) | 16 µg/mL (≈ 35.9 µM) | 4 µg/mL (≈ 8.98 µM) | 8 µg/mL (≈ 18 µM) | 8 µg/mL (≈ 18 µM) | 8 µg/mL (≈ 18 µM) | 8 µg/mL (≈ 18 µM) | 1 µg/mL (≈ 2.25 µM) | MIC50 (Candida parapsilosis [21]): 8 µg/mL (≈ 18 µM); MIC50 (Candida albicans [22]): 4 µg/mL (≈ 8.98 µM); MIC50 (Nakaseomyces glabratus [23]): 32 µg/mL (≈ 71.9 µM); MIC50 (Candida tropicalis [24]): 64 µg/mL (≈ 144 µM); MIC50 (Candida albicans [25]): 4 µg/mL (≈ 8.98 µM); MIC50 (Cryptococcus neoformans [26]): 2 µg/mL (≈ 4.49 µM); MIC50 (Cryptococcus neoformans [27]): 2 µg/mL (≈ 4.49 µM); MIC50 (Pichia kudriavzevii [28]): 128 µg/mL (≈ 287 µM); MIC80 [29]: 8 µg/mL (≈ 18 µM); MIC50 (Nakaseomyces glabratus [30]): 8 µg/mL (≈ 18 µM); MIC50 (Pichia kudriavzevii [31]): 8 µg/mL (≈ 18 µM); MIC80 [32]: 8 µg/mL (≈ 18 µM); MIC50 (Cryptococcus neoformans [33]): 2 µg/mL (≈ 4.49 µM) | O=C(O[C@@H](Cn1ccnc1)c1ccc(Cl)cc1)N1CCN(c2ccc(Cl)cc2)CC1

From ChEMBL document CHEMBL3286116, “Synthesis, biological evaluation and structure-activity correlation study of a series of imidazol-based compounds as Candida albicans inhibitors” (Eur J Med Chem, 2014)
